Assay results from different studies.
Compare with care: the assays were run in different laboratories.
CYSLTR1: Cysteinyl leukotriene receptor 1 (CYSLTR1, Homo sapiens, UniProt Q9Y271)
BCHE: Cholinesterase (BCHE, Homo sapiens, UniProt P06276)

`CN(CCN1CCC(OC(=O)Nc2ccccc2-c2ccccc2)CC1)C(=O)c1ccc(CN2CCC(C(N)=O)CC2)cc1` has an inhibition of -13% (CYSLTR1; ligand displacement, radioligand; 1 µM).
For `COc1ccc(S(=O)(=O)N2CCCCC2)cc1C`, the inhibition was less than 30% (CYSLTR1; ligand displacement, radioligand; 10 µM).
For `COc1ccc2c(c1)[nH]c1c(C)nccc12`, the inhibition was 53.6% (DNA dC->dU-editing enzyme APOBEC-3B (Homo sapiens, UniProt Q9UH17); enzyme activity, inhibitor, fluorescence; 100 µM).
For `C=CCn1c2cc(OC(=O)CCCCN3CCN(Cc4ccccc4Cl)CC3)ccc2c2ccnc(C)c21`, the inhibition was 46.1% (BCHE; enzyme activity, inhibitor, Ellman; 1 µM).
For `CC(C)N1CCC[C@H]1CNC(=O)c1cn(C2CCCC2)c(=O)c2c1c1ccccc1n2C`, the inhibition was 22% (CYSLTR1; ligand displacement, radioligand; 10 µM).
`Cn1cc(-c2cc(F)cc(N3CCn4c(cc5c4CCCC5)C3=O)c2CO)cc(Nc2ccc(N3CCN(C4COC4)CC3)cn2)c1=O` has an inhibition of 40% (Tyrosine-protein kinase Fgr (FGR, Homo sapiens, UniProt P09769); enzyme activity, inhibitor; 0.1 µM).
`COc1cc2c(cc1OC)C(=O)C(CC1CCN(Cc3ccccc3)CC1)C2` (centres unmarked) has an inhibition of 22.5% (BCHE; enzyme activity, inhibitor, Ellman; 1 µM).
The inhibition of `CCN(CC)CCCC[C@H](NC(=O)[C@H](CC(C)C)NC(=O)[C@H](C)NC(=O)[C@H](Cc1ccccc1)NC(=O)c1ccc(C(C)(C)C)cc1)C(=O)N[C@@H](CO)C(=O)OC` is reported as 16% (Melanocortin receptor 4 (MC4R, Homo sapiens, UniProt P32245); ligand displacement, radioligand; 10 µM).
With `O=C(Nc1cccnn1)N1CCN([C@@H]2CCOc3cc(C(F)(F)F)ccc32)CC1` the inhibition was 6% (CYSLTR1; ligand displacement; 20 µM).
`C#Cc1n[nH]c2c(-c3cn([C@@H](C)c4ccccc4)c(=O)[nH]c3=O)cc(F)cc12` gave an inhibition of -4.7% (Fibroblast growth factor receptor 1 (FGFR1, Homo sapiens, UniProt P11362, V561M); enzyme activity, inhibitor; 0.1 µM).
The inhibition of `C=CCn1c2cc(OC(=O)CCCCN3CCN(Cc4cccc(C(F)(F)F)c4)CC3)ccc2c2ccnc(C)c21` is reported as 40.2% (BCHE; enzyme activity, inhibitor, Ellman; 1 µM).
`[C-]#[O+]` gave an inhibition of 70% (Catalase (CAT, Bos taurus, UniProt P00432); enzyme activity, inhibitor; 1 mM).
`C#Cc1n[nH]c2c(-c3cn([C@@H](C)c4ccccn4)c(=O)[nH]c3=O)cc(F)cc12` has an inhibition of 5.4% (Fibroblast growth factor receptor 1 (FGFR1, Homo sapiens, UniProt P11362); enzyme activity, inhibitor; 0.1 µM).
`C=CCn1c2cc(OC(=O)CCCCN3CCN(Cc4ccccc4)CC3)ccc2c2ccnc(C)c21` gave an inhibition of 38.5% (BCHE; enzyme activity, inhibitor, Ellman; 1 µM).
